Experiment [1] addresses peptidylglycine alpha-amidating monooxygenase (Rattus norvegicus) (UniProt P14925). Put plainly: Inhibition of rat peptidylamidoglycolate lyase assessed as ascorbate-independent dealkylation of alpha-hydroxy-hipurate. Details: concentration or dose not given beside the values. The following applies: for inhibition: concentration not given here.
The target in experiment [2] is T1, Peptidylglycine alpha-amidating monooxygenase (Rattus norvegicus) (UniProt P14925).
T1 sequence (whole entry): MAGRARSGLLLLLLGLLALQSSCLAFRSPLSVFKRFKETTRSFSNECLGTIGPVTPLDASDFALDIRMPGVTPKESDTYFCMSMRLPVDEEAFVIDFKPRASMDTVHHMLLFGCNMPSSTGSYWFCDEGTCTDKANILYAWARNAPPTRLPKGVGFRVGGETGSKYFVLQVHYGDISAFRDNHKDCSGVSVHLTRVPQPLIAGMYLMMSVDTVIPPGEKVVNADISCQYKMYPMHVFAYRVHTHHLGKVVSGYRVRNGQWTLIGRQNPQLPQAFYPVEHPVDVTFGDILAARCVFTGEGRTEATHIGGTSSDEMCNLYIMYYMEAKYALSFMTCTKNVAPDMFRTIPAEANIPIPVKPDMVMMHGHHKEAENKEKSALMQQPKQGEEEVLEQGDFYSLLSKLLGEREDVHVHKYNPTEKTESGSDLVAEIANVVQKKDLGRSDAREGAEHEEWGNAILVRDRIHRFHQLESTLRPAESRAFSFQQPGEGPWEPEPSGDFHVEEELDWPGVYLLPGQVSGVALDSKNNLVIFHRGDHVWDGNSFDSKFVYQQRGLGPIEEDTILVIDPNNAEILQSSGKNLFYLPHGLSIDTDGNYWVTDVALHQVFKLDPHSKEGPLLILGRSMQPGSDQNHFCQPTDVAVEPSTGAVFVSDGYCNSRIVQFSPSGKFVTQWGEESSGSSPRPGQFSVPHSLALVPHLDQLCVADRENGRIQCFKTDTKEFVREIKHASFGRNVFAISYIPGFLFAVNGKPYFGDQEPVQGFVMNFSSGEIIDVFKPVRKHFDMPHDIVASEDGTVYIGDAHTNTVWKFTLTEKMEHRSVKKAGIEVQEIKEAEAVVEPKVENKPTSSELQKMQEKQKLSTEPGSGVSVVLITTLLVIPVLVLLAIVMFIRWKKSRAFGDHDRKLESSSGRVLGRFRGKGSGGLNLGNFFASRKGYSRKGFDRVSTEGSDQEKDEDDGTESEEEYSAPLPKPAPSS
Description: Activity of rat recombinant peptidylglycine alpha-amidating monooxygenase assessed as stimulation of oxygen consumption.

Experiment [3] addresses T1, Peptidylglycine alpha-amidating monooxygenase (Rattus norvegicus). Put plainly: Ratio of Vm(app) to Km(app) for rat recombinant peptidylglycine alpha-amidating monooxygenase. The essentials: (§1)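 Recombinant rat type A medullary thyroid carcinoma PAM (bifunctional), 15–50 μg, in 100 mM MES/NaOH pH 6.0, 30 mM NaCl, 1% ethanol, 0.001% Triton X-100, 10 μg/mL catalase, 1.0 μM Cu(NO3)2, 5.0 mM ascorbate, ~200 μM O2, 37 °C. Substrate generally 0.3–5.0 KM,app. Initial O2 consumption rates read by oxygen monitor and fit to Michaelis–Menten.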

For experiment [4] the target is unchanged. Description: Ratio of Vm(app) to Km(app) for rat recombinant peptidylglycine alpha-amidating monooxygenase relative to hippuric acid. The essentials: as §1

The structures appear in SMILES notation. Where a SMILES comes first, the peptide text is derived from it. [ ]: non-standard residue; d: D form. The star is where a group is joined. Dansyl = CN(C)c1cccc2c(S(=O)(=O)*)cccc12; pGlu = O=C1CC[C@@H](C(=O)O)N1; Boc = CC(C)(C)OC(=O)*; Bz = O=C(c1ccccc1)*; ClAc = O=C(CCl)*

As to `O=C(NC(CSC(=O)c1ccccc1)C(=O)O)c1ccccc1` (single isomer, unassigned), the inhibition in experiment [1] was less than 5%.
For `O=C(O)CNC(=O)CNC(=O)CNC(=O)c1ccccc1` (Bz-Gly-Gly-Gly-OH), the Vmax(app) in experiment [2] is 8.8 s⁻¹. In experiment [3], the Ratio stood at 2.9 ×10⁴ /M/s. Besides, the Activity in experiment [4] was found to be 4.7.
In the same order, the values of `O=C(O)CNC(=O)c1ccc(C(F)(F)F)cc1` are 2.8 s⁻¹, 3.6 ×10³ /M/s and 0.6.
As for `O=C(O)CNC(=O)c1cccnc1`, the Activity in experiment [4] worked out at 0.7.
On to `O=C(O)CNC(=O)CCCc1ccccc1`, for which the Vmax(app) in experiment [2] worked out at 11 s⁻¹. Further, the Ratio in experiment [3] worked out at 7 ×10⁴ /M/s. For the same compound, the Activity in experiment [4] came out at 11.
`Cc1ccccc1C(=O)NCC(=O)O`: the Vmax(app) in experiment [2] is 7.9 s⁻¹. For the same compound, in experiment [3], the Ratio was 1.8 ×10³ /M/s. Besides, in experiment [4], the Activity was found to be 0.3.
Taken in the same sequence, the figures for `O=C(O)CNC(=O)Nc1ccccc1` were 9.7 s⁻¹, 2.7 ×10⁴ /M/s and 4.4.
For the compound `O=C(NO)c1ccccc1O`, the inhibition in experiment [1] is less than 5%.
The same measure, in the same setting: the same measure for `CC(SC(=S)c1ccccc1)C(=O)O` (racemic): less than 5%.
With `O=C(O)CNC(=O)CCCCCc1ccccc1`, the Vmax(app) in experiment [2] came out at 11 s⁻¹. In experiment [3], the Ratio stood at 2 ×10⁵ /M/s. The Activity in experiment [4] is 32.
Taken in the same sequence, the figures for `O=C(O)CNC(=O)CCCCc1ccccc1` were 12 s⁻¹, 7.6 ×10⁴ /M/s and 12.
Take `O=C(O)CSC(=S)Nc1ccccc1`: the IC50 in experiment [1] came to 3.5 mM.
As to `CC(=O)NCC(=O)O`, the Activity in experiment [4] is 0.1.
Regarding `O=C(O)CNC(=O)C1CC1c1ccccc1` (stereo not given), the Vmax(app) in experiment [2] is 10 s⁻¹. For the same compound, in experiment [3], the Ratio was determined as 1.1 ×10⁴ /M/s. The Activity in experiment [4] stood at 1.8.
In the same order, the values of `O=C(O)CNC(=O)c1cccs1` are 9.3 s⁻¹, 6 ×10³ /M/s and 1.
Taken in the same sequence, the figures for `O=C(O)CNC(=O)/C=C/c1ccco1` were 3.4 s⁻¹, 2.8 ×10³ /M/s and 0.45.
In the same order, the values of `COc1ccc(C(=O)NCC(=O)O)cc1` are 5.3 s⁻¹, 6.4 ×10³ /M/s and 1.
Take `Cc1cccc(C(=O)NCC(=O)O)c1`: the Vmax(app) in experiment [2] was 6.4 s⁻¹. In experiment [3], the Ratio amounted to 4.7 ×10³ /M/s. Also, the Activity in experiment [4] was determined as 0.8.
Taken in the same sequence, the figures for `Nc1ccc(C(=O)NCC(=O)O)cc1` were 5.6 s⁻¹, 2.2 ×10³ /M/s and 0.4.
Consider `O=C(O)CNCc1ccccc1`, for which, in experiment [1], the inhibition is less than 5%.
As to `O=C(O)CNC(=O)c1ccco1`, the Vmax(app) in experiment [2] is 7.5 s⁻¹. Moreover, in experiment [3], the Ratio was 2.8 ×10³ /M/s. Moreover, the Activity in experiment [4] came to 0.5.
In the same order, the values of `O=C(O)CNC(=O)c1ccc(O)cc1` are 5.8 s⁻¹, 3.5 ×10³ /M/s and 0.6.
On to `O=C(O)CNC(=S)CCc1ccccc1`, for which the Vmax(app) in experiment [2] amounted to 1.6 s⁻¹. Also, the Ratio in experiment [3] turned out to be 4.2 ×10⁴ /M/s. In experiment [4], the Activity stood at 6.8.
In the same order, the values of `O=C(O)CNC(=O)[C@@H]1CCC(=O)N1` ([pGlu]-Gly-OH) are 9.3 s⁻¹, 3 ×10⁴ /M/s and 4.8.
In the case of `CC(=O)N[C@H](C)C(=O)O`, in experiment [2], the Vmax(app) was found to be 1.3 s⁻¹. For the same compound, the Ratio in experiment [3] stood at 0.95 M⁻¹ s⁻¹.
Turning to `O=C(O)CNC(=O)/C=C/c1ccccc1`, the Vmax(app) in experiment [2] amounted to 8.4 s⁻¹. The Ratio in experiment [3] came out at 3.6 ×10⁴ /M/s. Moreover, the Activity in experiment [4] amounted to 5.8.
Taken in the same sequence, the figures for `Cc1ccc(C(=O)NCC(=O)O)cc1` were 5.7 s⁻¹, 3.2 ×10³ /M/s and 0.5.
In the same order, the values of `O=C(O)CNC(=O)c1ccc(Br)cc1` are 2.5 s⁻¹, 4.9 ×10³ /M/s and 0.8.
In the same order, the values of `CC(C)(C)OC(=O)NCC(=O)O` are 6.3 s⁻¹, 1.7 ×10³ /M/s and 0.3.
With `CC(C)(C)OC(=O)NCC(=O)NCC(=O)O` (Boc-Gly-Gly-OH), in experiment [2], the Vmax(app) was 7.5 s⁻¹. In experiment [3], the Ratio worked out at 2.5 ×10⁴ /M/s. Moreover, the Activity in experiment [4] was 4.
Taken in the same sequence, the figures for `CCCc1ccc(C(=O)NCC(=O)O)cc1` were 5.1 s⁻¹, 4.2 ×10³ /M/s and 0.7.
In the same order, the values of `CC(=O)NCC(=O)NCC(=O)O` are 8.9 s⁻¹, 5.9 ×10³ /M/s and 1.
In the case of `CC(C)[C@H](NC(=O)[C@H](Cc1ccc(O)cc1)NS(=O)(=O)c1cccc2c(N(C)C)cccc12)C(=O)N[C@H](C)C(=O)O` (Dansyl-Tyr-Val-[dA]-OH), in experiment [2], the Vmax(app) was 0.91 s⁻¹. For the same compound, in experiment [3], the Ratio is 3 ×10⁴ /M/s.
Consider `O=C(O)CNC(=O)c1ccccc1O`, for which the Vmax(app) in experiment [2] is 4.9 s⁻¹. The Ratio in experiment [3] came out at 7.1 ×10³ /M/s. Also, the Activity in experiment [4] was 1.1.
In the same order, the values of `Nc1ccccc1C(=O)NCC(=O)O` are 4.2 s⁻¹, 2.9 ×10³ /M/s and 0.5.
In the same order, the values of `CC(C)SCC(=O)NCC(=O)O` are 1.8 s⁻¹, 8.2 ×10³ /M/s and 1.3.
In the same order, the values of `O=C(O)CNC(=O)CSc1ccccc1` are 4.6 s⁻¹, 2.5 ×10⁴ /M/s and 4.
With `O=C(O)CNC(=O)CNC(=O)c1ccc([N+](=O)[O-])cc1`, the Vmax(app) in experiment [2] was 8.7 s⁻¹. In experiment [3], the Ratio was found to be 7.6 ×10⁴ /M/s. The Activity in experiment [4] worked out at 12.
As for `O=C(O)CNC(=O)SCc1ccccc1`, the Vmax(app) in experiment [2] was 0.69 s⁻¹. Further, the Ratio in experiment [3] worked out at 1.2 ×10⁴ /M/s. Moreover, in experiment [4], the Activity was found to be 1.9.
Taken in the same sequence, the figures for `O=C(O)CNC(=O)CNC(=O)CCl` (ClAc-Gly-Gly-OH) were 8.9 s⁻¹, 2.1 ×10⁴ /M/s and 3.3.
In the same order, the values of `O=C(O)CNC(=O)CCc1ccccc1` are 9.9 s⁻¹, 1.1 ×10⁴ /M/s and 1.8.
In the case of `C[C@@H](NC(=O)c1ccccc1)C(=O)O`, in experiment [2], the Vmax(app) stood at 0.27 s⁻¹. In experiment [3], the Ratio was determined as 3.2 M⁻¹ s⁻¹.
In the case of `O=C(O)CNC(=O)c1c(F)cccc1F`, the Vmax(app) in experiment [2] was determined as 4.3 s⁻¹. In experiment [3], the Ratio was 2.3 ×10² /M/s. Moreover, in experiment [4], the Activity amounted to 0.04.
In the same order, the values of `O=C(O)CNC(=O)c1ccccc1I` are 3.1 s⁻¹, 9.1 ×10² /M/s and 0.1.
Taken in the same sequence, the figures for `O=C(O)CNC(=O)c1ccc([N+](=O)[O-])cc1` were 4.2 s⁻¹, 8.9 ×10³ /M/s and 1.4.
For the compound `O=C(O)CNC(=O)CNC(=O)c1ccccc1` (Bz-Gly-Gly-OH), the Vmax(app) in experiment [2] is 12 s⁻¹. The Ratio in experiment [3] worked out at 1.6 ×10⁵ /M/s. The Activity in experiment [4] came out at 26.
Taken in the same sequence, the figures for `O=C(O)CNC(=S)Cc1ccccc1` were 2.4 s⁻¹, 1 ×10⁵ /M/s and 16.
In the same order, the values of `CCc1ccc(C(=O)NCC(=O)O)cc1` are 3.6 s⁻¹, 3.1 ×10³ /M/s and 0.5.
In the same order, the values of `CC(C)CCC(=O)NCC(=O)O` are 6.6 s⁻¹, 2.3 ×10⁴ /M/s and 3.7.
For the compound `O=C(O)CNC(=O)c1cccc(Cl)c1`, the Vmax(app) in experiment [2] was found to be 7.8 s⁻¹. For the same compound, the Ratio in experiment [3] turned out to be 3.6 ×10³ /M/s. Besides, in experiment [4], the Activity came out at 0.6.
Regarding `CC(Cc1ccccc1)C(=O)NCC(=O)O` (stereo not given), the Vmax(app) in experiment [2] is 18 s⁻¹. In addition, in experiment [3], the Ratio was determined as 4.3 ×10³ /M/s. The Activity in experiment [4] came out at 0.69.
In the same order, the values of `O=C(O)CNC(=O)c1ccc(Cl)cc1` are 4.1 s⁻¹, 6.6 ×10³ /M/s and 1.1.
Taken in the same sequence, the figures for `O=C(O)CNC(=O)CCCCCCCc1ccccc1` were 8 s⁻¹, 7.6 ×10⁴ /M/s and 12.
Taken in the same sequence, the figures for `O=C(O)CNC(=O)OCc1ccccc1` were 8.6 s⁻¹, 1.5 ×10⁴ /M/s and 2.4.

As a reminder, the inhibition is the drop in the measured response relative to a control, in per cent. A word on the IC50: it is the concentration that gives 50% inhibition.
